Source: ChEMBL document CHEMBL1125633, “1H-imidazo[4,5-c]quinolin-4-amines: novel non-xanthine adenosine antagonists” (J Med Chem, 1991)

Tests used:
Adenosine receptor A1 [1] = target: T1, Adenosine receptor A1 (Rattus norvegicus, UniProt P25099); experiment: Displacement of [3H]CPX from adenosine A1 receptor of rat brain cortical membrane
T1 sequence (P25099 whole entry): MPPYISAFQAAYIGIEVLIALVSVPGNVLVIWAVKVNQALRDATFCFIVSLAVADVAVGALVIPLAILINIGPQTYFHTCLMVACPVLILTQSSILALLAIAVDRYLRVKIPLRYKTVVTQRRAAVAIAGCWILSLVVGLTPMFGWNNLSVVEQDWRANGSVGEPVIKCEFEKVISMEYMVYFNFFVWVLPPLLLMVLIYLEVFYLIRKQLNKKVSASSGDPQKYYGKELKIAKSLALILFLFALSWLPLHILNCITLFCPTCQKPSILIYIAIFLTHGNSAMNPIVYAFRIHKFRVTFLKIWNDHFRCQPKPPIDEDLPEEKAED

Adenosine A2 receptor [2] = target: T2, Adenosine A2 receptor (Rattus norvegicus, UniProt P29276+P30543); experiment: (§1) Binding affinity for adenosine A2 receptor using [3H]NECA in rat striatal membrane; assay type: cell membranes, Striatum
Adenosine receptor A1 [3] = target: T3, Adenosine receptor A1 (Bos taurus, UniProt P28190); experiment: Displacement of [3H]CPX from adenosine A1 receptor of calf brain cortical membrane
T3 sequence (P28190 whole entry): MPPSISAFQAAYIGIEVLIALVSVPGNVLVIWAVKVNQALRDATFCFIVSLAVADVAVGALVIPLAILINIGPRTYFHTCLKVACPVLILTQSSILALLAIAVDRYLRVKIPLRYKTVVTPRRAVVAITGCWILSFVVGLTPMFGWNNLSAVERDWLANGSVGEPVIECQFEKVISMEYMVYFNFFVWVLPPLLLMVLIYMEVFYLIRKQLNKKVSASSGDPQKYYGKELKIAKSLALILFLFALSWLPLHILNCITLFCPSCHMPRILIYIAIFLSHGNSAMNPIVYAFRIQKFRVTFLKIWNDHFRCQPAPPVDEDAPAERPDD
Summary of the method: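 Calf brain cortical membranes, about 15 μg protein, incubated with 0.1 nM [3H]CPX in 50 mM Tris-HCl pH 7.4 for 1 h at 25 °C in duplicate. Nonspecific binding was defined with 10 μM R-PIA. DMSO was at most 1% final. Filter-bound radioactivity was counted. Means of three experiments.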

[4] = target: Adenosine receptors; A1 & A2 (Rattus norvegicus) (UniProt P29276+P25099+P30543); experiment: Ratio of Ki for adenosine A2 and A1 receptors; assay type: protein assay
Adenosine A2 receptor [5] = target: T2, Adenosine A2 receptor; experiment: as §1; assay type: cell membranes, Striatum; remark: listed apart in the source
Summary of the method: (§2)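 Rat striatal membranes from male Wistar rats, treated with 2 IU/mL adenosine deaminase for 30 min at 37 °C. Binding used about 50 μg protein and 4 nM [3H]NECA in 50 mM Tris-HCl, 10 mM MgCl2, pH 7.7, with 50 nM CPA added to block A1 sites. Nonspecific binding was defined with 100 μM CPA. Incubation 1 h at 25 °C in duplicate, ended by filtration and scintillation counting.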

[6] = target: Adenosine A2 receptor (Rattus norvegicus) (UniProt P29276+P30543); experiment: Inhibitory binding activity for adenosine A2 receptor using [3H]NECA in rat striatal membrane at 1 uM; assay type: cell membranes; details: Striatum; summary of the method: as §2

Structure (SMILES)	Ki (Adenosine receptor A1 [1])	Ki (Adenosine A2 receptor [2])	Ki (Adenosine receptor A1 [3])	Ratio [4]	Ki (Adenosine A2 receptor [5])	inhibition [6]
C[C@H](Cc1ccccc1)Nc1[nH]c2ccccc2c2ncnc1-2	310 nM	810 nM	74 nM	2.6		
c1ccc2c3ncnc-3c(NC3CCCC3)[nH]c2c1	43 nM	290 nM	10 nM	6.7		
Nc1[nH]c2ccccc2c2nc(C3CCCC3)nc1-2	270 nM	740 nM	290 nM	3		
c1ccc2c3nc(C4CCCC4)nc-3c(NC3CCCC3)[nH]c2c1	39 nM	450 nM	9.1 nM			
c1ccc(Nc2[nH]c3ccccc3c3ncnc2-3)cc1	2100 nM		490 nM	5	10500 nM	
c1ccc(Nc2[nH]c3ccccc3c3nc(-c4ccccc4)nc2-3)cc1	460 nM		50 nM			9%
c1ccc(-c2nc3c(NC4CCCC4)[nH]c4ccccc4c-3n2)cc1	10 nM	450 nM	1.5 nM			
Nc1[nH]c2ccccc2c2ncnc1-2	1600 nM		1700 nM	0.9	1400 nM	
Nc1[nH]c2ccccc2c2nc(-c3ccccc3)nc1-2	34 nM	290 nM	17 nM			
C[C@@H](Cc1ccccc1)Nc1[nH]c2ccccc2c2ncnc1-2	1500 nM	2800 nM	460 nM	1.9		
c1ccc(Nc2nc3ccccc3c3[nH]c(C4CCCC4)nc23)cc1	230 nM		23 nM			6%
